Results reported in ChEMBL document CHEMBL4229374 (Eur J Med Chem, 2018).
Calls of active or inactive are those of the source. The calls are words filed in the database; no cut-off is given here.

Tests used:
[1] = target: T1, Aldo-keto reductase family 1 member C2 (Homo sapiens, UniProt P52895); test: Inhibition of recombinant N-terminal GST-tagged human AKR1C2 expressed in Escherichia coli BL21 (DE) Codon Plus RP cells using S-tetralol as substrate in presence of NADP+ by fluorimetric analysis
T1 sequence (P52895 whole entry): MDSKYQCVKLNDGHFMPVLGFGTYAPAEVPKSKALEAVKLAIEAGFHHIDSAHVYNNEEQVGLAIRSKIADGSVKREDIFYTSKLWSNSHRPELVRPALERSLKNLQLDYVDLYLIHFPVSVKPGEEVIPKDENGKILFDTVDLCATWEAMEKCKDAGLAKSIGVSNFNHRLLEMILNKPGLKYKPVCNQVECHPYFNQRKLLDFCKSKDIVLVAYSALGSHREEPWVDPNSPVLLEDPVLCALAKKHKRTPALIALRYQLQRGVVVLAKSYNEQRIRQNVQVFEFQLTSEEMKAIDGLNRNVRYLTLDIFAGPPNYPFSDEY
Method in brief: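 GST-tagged AKR1C2 purified on glutathione sepharose with thrombin cleavage. Percent inhibition from initial velocities versus solvent controls. IC50 as means of two experiments, each in triplicate.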

[2] = target: Prostaglandin G/H synthase 2 (Homo sapiens) (UniProt P35354); test: Inhibition of human COX2 assessed as reduction in PGF2alpha production at 100 uM by ELISA; details: human COX2 enzyme
[3] = target: T2, COX1 (prostaglandin G/H synthase 1) (Ovis aries, UniProt P05979); test: Inhibition of ovine COX1 assessed as reduction in PGF2alpha production at 100 uM by ELISA; details: sheep, ovine COX1 enzyme
T2 sequence (P05979 whole entry): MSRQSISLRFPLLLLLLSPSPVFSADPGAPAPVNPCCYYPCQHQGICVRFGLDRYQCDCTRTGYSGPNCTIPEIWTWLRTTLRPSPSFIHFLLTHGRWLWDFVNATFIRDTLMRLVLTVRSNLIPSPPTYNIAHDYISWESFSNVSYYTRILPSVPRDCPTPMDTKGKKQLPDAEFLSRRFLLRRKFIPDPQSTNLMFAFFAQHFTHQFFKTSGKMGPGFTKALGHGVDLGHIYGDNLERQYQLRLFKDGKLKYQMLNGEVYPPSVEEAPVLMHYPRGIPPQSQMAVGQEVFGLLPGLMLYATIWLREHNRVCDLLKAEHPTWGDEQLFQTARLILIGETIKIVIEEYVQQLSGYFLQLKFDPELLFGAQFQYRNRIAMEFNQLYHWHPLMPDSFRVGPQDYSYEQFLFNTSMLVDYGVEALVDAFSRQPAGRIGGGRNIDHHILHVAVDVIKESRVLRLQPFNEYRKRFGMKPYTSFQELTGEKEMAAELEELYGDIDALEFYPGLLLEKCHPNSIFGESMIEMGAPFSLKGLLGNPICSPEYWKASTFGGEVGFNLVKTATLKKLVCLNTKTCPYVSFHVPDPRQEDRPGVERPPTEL
Method in brief: (§1)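 Ovine COX1 or human COX2 reaction in a commercial inhibitor screening kit. PGH2 formed is reduced with SnCl2 to PGF2α, which is quantified by enzyme immunoassay (absorbance). Single-point inhibition at 100 µM given as % ± SE. IC50 by linear regression. Mean ± SE of at least three experiments.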

[4] = target: T3, Aldo-keto reductase family 1 member C3 (Homo sapiens, UniProt P42330); test: Inhibition of recombinant N-terminal GST-tagged human AKR1C3 expressed in Escherichia coli BL21 (DE) Codon Plus RP cells using S-tetralol as substrate in presence of NADP+ by fluorimetric analysis
T3 sequence (P42330 whole entry): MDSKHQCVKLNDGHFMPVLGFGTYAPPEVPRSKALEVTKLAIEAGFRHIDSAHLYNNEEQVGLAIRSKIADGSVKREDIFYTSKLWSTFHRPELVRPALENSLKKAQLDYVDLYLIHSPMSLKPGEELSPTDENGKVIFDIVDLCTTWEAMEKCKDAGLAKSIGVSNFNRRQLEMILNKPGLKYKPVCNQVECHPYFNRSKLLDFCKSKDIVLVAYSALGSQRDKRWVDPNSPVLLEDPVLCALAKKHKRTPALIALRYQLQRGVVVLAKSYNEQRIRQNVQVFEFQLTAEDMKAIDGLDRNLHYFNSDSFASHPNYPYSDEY

[5] = target: T4, Prostaglandin G/H synthase 1 (Ovis aries, UniProt P05979); test: Inhibition of ovine COX1 assessed as reduction in PGF2alpha production by ELISA; method in brief: as §1
T4 sequence (P05979 whole entry): T2 sequence (P05979 whole entry)

[6] = system: CWR22R; test: Antiproliferative activity against human 22Rv1 cells after 72 hrs by sulforhodamine B colorimetric assay; assay type: functional, cell-based; details: 22Rv1, 72 h
[7] = system: CWR22R; test: Reduction in PSA expression level in human 22Rv1 cells by Western blot analysis; assay type: functional, cell-based
Method in brief: (§2)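 22RV1 treated for 72 h at three concentrations. Viable cells lysed in RIPA buffer with protease inhibitors, protein measured by Bradford, 20 µg run on SDS-PAGE and transferred to nitrocellulose. Probed overnight at 4 °C with goat polyclonal anti-PSA (1:500), β-actin as reference, HRP secondary, ECL detection; Ponceau staining as loading check.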

[8] = system: CWR22R; test: Antiproliferative activity against human 22Rv1 cells assessed as inhibition of cell proliferation at 100 uM after 72 hrs by sulforhodamine B colorimetric assay; assay type: functional; details: 22Rv1, 72 h
[9] = system: CWR22R; test: Reduction in PSA expression level in human 22Rv1 cells at 1 to 30 uM by Western blot analysis; assay type: functional, cell-based; method in brief: as §2
[10] = system: CWR22R; test: Synergistic antiproliferative activity against human 22Rv1 cells assessed as reduction in cell viability at 20 uM after 72 hrs in presence of enzalutamide by sulforhodamine B colorimetric proliferation assay; assay type: functional
[11] = system: CWR22R; test: Synergistic antiproliferative activity against human 22Rv1 cells assessed as reduction in cell viability at 20 uM after 72 hrs in presence of abiraterone by sulforhodamine B colorimetric proliferation assay; assay type: functional
[12] = system: CWR22R; test: Potency index, ratio of IC50 for flufenamic acid to IC50 for test compound for antiproliferative activity against human 22Rv1 cells after 72 hrs by sulforhodamine B colorimetric assay; assay type: functional
[13] = target: T5, Aldo-keto reductase family 1 member C3 (Homo sapiens) (UniProt P42330); test: Inhibition of AKR1C3-mediated testosterone production in human 22Rv1 cells preincubated for 1 hr followed by androstenedione addition and measured after 24 hrs by ELISA; assay type: cell-based
T5 sequence (whole entry): T3 sequence (P42330 whole entry)
Method in brief: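 22RV1 at 30,000 cells/well in RPMI with 10% charcoal-stripped serum, 37 °C, 5% CO2, 24 h. Inhibitor added at 4 concentrations for 1 h, then androstenedione 28 nM; further 24 h. Testosterone in supernatant quantified by ELISA. Means of two separate experiments, each in triplicate.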

Prostaglandin G/H synthase 2 (Homo sapiens), sequence (P35354 whole entry, looked up): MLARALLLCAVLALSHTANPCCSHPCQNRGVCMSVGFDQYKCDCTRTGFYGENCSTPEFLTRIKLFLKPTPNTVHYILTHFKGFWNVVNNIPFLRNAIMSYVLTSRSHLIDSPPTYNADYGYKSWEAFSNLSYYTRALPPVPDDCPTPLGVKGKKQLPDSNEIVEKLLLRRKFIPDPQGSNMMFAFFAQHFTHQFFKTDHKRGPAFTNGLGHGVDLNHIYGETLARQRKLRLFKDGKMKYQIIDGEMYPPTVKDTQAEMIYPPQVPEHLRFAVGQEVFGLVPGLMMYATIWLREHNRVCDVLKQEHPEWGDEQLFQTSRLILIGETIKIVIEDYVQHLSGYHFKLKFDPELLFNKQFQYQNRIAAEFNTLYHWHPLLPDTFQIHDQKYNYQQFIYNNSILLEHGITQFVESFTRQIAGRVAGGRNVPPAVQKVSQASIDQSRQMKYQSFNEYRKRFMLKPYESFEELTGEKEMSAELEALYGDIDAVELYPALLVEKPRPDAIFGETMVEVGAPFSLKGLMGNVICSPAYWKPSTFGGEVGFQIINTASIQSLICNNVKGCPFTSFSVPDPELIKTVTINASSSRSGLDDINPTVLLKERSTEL

Compound | IC50 [1] [µM] | inhibition at 100 µM [2] [%] | inhibition at 100 µM [3] [%] | IC50 [4] [µM] | IC50 [5] [µM] | IC50 [6] [µM] | Activity [7] | inhibition at 100 µM [8] [%] | Activity [9] | Activity [10] | Activity [11] | Ratio IC50 [12] | inhibition [13]
Oc1noc2ccc(Nc3cccc(C(F)(F)F)c3)cc12 | 66.9 | 0 | 29 | 3.48 | > 100 | 74.8 |  |  |  |  |  |  | 
COc1ccc(Cn2nnc(O)c2C(=O)Nc2cccc(C(F)(F)F)c2)cc1OC | 108 | 0.87 | 0 | 0.4 | > 100 | 59.2 | Dose-dependent effect |  |  |  |  |  | 
Oc1noc2cccc(Nc3cccc(S(F)(F)(F)(F)F)c3)c12 | 4.29 | 4.3 | 0 | 0.31 | > 100 | 64.9 |  |  |  |  |  |  | 
O=[N+]([O-])c1cccc(Nc2cccc3onc(O)c23)c1 | 5.7 | 0.37 | 0 | 1.41 | > 100 | > 100 |  | 31.1 |  |  |  |  | 
Oc1noc2cccc(Nc3cccc(C(F)(F)F)c3)c12 | 4.38 | 13 | 29 | 0.55 | > 100 | 64.8 |  |  |  |  |  |  | 
COc1ccc(Cn2nnc(O)c2C(=O)Nc2cccc(C(F)(F)F)c2)cc1 |  |  |  |  |  |  |  |  | inactive |  |  |  | 
O=C(Nc1cccc(C(F)(F)F)c1)c1c(O)nnn1Cc1ccc(OC(F)(F)F)cc1 | 54.9 | 0 | 0 | 0.19 | > 100 | 31.3 | Dose-dependent effect |  |  | 10 - 25% | 10 - 25% | >=4 | Dose-dependent effect
Oc1noc2cccc(Nc3cc(C(F)(F)F)cc(C(F)(F)F)c3)c12 | 119 | 0 | 2.1 |  | > 100 |  |  |  |  | 10 - 25% | 10 - 25% |  | 
